SR-BI DiI-HDL act = activators of SR-BI mediated HDL lipid uptake | 320,000 compounds, 0.096% hits | CHO ldlA[mSR-BI] cells, DiI-HDL uptake fluorescence, 3 h; 100 = double the neutral-control signal | activation, % at 12.5 µM;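 active = mean replicate activation of at least 60% and every replicate at or above 60%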;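 also: 0% = median plate neutral-control signal and 100% = twice that signal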
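System: LDL receptor-deficient CHO ldlA cells overexpressing murine SR-BI | Timing: 3 h uptake period with compound, 37 °C | Medium: HEPES-buffered (25 mM, pH 7.4) F12 plus 0.5% BSA | Dosing: Single-point compound dose | Signal: Bottom-read fluorescence, 550/595 nm | Read-out: Retained DiI signal reflecting DiI-HDL uptake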
GAA850 FXN act = increases GAA850 frataxin promoter reporter activity; HEK293 lucGAA850 FXN promoter luciferase reporter, 24 h; percent of 10 µM SAHA response; activation, % at 6 µM; 360,000 compounds, 0.56% hits; AID 540364;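 active = activation above the average of all compounds screened plus 3 SD, cutoff fixed separately per campaign, cut at about 7.5% in these data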;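 also: 0% = DMSO wells and 100% = 10 µM SAHA wells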
AHR activator = activators of human aryl hydrocarbon receptor. activation, % at 5 µM. P35869. 320,000 compounds, 2.5% hits. AHR-responsive luciferase reporter cells, luminescence; in the data active = activation above about 47%;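 also: 0% = vehicle wells and 100% = reference agonist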
Target sequence (P35869 whole entry, looked up): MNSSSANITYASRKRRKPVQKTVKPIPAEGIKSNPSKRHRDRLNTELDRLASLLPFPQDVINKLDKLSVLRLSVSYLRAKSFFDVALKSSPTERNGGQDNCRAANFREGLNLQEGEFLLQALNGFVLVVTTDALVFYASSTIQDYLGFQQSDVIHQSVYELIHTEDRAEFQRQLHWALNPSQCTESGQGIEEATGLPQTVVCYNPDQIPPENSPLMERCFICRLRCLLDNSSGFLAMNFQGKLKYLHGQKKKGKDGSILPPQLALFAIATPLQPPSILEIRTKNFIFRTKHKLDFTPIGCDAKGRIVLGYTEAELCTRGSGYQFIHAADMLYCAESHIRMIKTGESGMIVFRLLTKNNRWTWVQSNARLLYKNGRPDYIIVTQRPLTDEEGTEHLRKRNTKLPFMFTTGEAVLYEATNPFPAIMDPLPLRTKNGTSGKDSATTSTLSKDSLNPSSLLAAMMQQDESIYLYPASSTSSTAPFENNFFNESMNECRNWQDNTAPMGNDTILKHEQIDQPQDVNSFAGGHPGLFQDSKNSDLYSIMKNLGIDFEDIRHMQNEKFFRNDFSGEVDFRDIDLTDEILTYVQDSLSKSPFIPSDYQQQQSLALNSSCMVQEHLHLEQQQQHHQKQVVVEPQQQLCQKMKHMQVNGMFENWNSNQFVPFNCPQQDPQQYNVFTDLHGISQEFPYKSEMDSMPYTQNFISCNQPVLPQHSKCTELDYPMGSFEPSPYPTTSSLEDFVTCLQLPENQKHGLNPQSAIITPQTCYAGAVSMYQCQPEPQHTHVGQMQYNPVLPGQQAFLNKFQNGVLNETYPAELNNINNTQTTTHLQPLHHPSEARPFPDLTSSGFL
SR-BI DiI inh = inhibitors of mouse SR-BI mediated HDL lipid uptake | ldlA[mSR-BI] CHO cells, DiI-HDL uptake fluorescence, 3 h | inhibition, % at 12.5 µM | 320,000 compounds, 0.96% hits;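 active = mean replicate inhibition of at least 70% and a set share of replicates each scoring 70 or more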;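 also: 0% = median of neutral control wells and 100% = median of positive control wells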
JMJD2C inh = human JMJD2C demethylase inhibition; GST-JMJD2C(1-420) H3K9me3 demethylation, DELFIA europium; inhibition, % at 2.35 µM; AID 2099; Q9H3R0; 330,000 compounds, 0.069% hits;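 active = more than half of a compound's replicate wells show inhibition beyond 50%, single wells judged on their own value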;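 also: signal counts dimethyl H3K9 product captured on neutravidin plate; 0% = median of DMSO wells and 100% = 0.3 times that DMSO median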
GAA30 counter = activates GAA30 frataxin promoter, counter-screen for GAA850 activators. shares compounds with GAA850 FXN act. HEK293 lucGAA30 FXN promoter luciferase, 24 h; DMSO = 0%, 5 µM ipriflavone = 100%. activation, % at 6 µM. 1,900 compounds, 66% hits;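 active = mean activation above the mean of solvent-only control wells plus 3 SD, cut at about 22% in these data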;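 also: counterscreen of GAA850 promoter hits where activity marks nonselective or luminescence artifacts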
FXN GAA850 conf = confirmation of GAA850 frataxin (FXN) promoter activators; HEK293 lucGAA850 FXN promoter luciferase reporter, 24 h; 100% = activation by SAHA; 1,900 compounds, 86% hits; activation, % at 6 µM; AID 588351; shares compounds with GAA850 FXN act;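 active = mean activation above a set limit taken from the primary screen, cut at about 8% in these data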;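 also: 0% = DMSO wells and 100% = 10 µM SAHA wells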
Numbers without * were called inactive. Shown are actives, neighbours in structure and some others; about 3.7% of the full set was active somewhere.

`Cc1ccc(OCCCn2ccnc2)c([N+](=O)[O-])c1` gave SR-BI DiI-HDL act -4.8, GAA850 FXN act -0.6, AHR activator 37.0, SR-BI DiI inh 4.8 and JMJD2C inh -3.7.
`CCOc1ccc2nc(/N=C/c3c(C)[nH]n(-c4ccccc4)c3=O)sc2c1` gave SR-BI DiI-HDL act 1.5, GAA850 FXN act 6.7, AHR activator 45.0, SR-BI DiI inh -1.5 and JMJD2C inh -0.8.
For CCc1ccc(NC(=O)CCn2nc(C)c(S(=O)(=O)N3CCCCC3)c2C)cc1 the results were SR-BI DiI-HDL act -5.7, GAA850 FXN act 7.6*, AHR activator 2.0, SR-BI DiI inh 5.7, JMJD2C inh -10.8, GAA30 counter 6.9 and FXN GAA850 conf 8.6*.
`COc1ccc(NC(=O)C2(C)CCN2Cc2ccc(OC)c3ccccc23)cc1OC` (stereo not given) gave GAA850 FXN act 7.7*, GAA30 counter 21.8* and FXN GAA850 conf 12.8*.
COC(=O)c1ccc2nc(NC(=O)C3CCCCC3)sc2c1 was read as SR-BI DiI-HDL act -64.2, GAA850 FXN act 2.6, AHR activator 4.4, SR-BI DiI inh 64.2 and JMJD2C inh -4.5.
`CCN(CC(=O)Nc1c(F)cccc1F)C(=O)C1CCN(S(=O)(=O)c2ccc(C)cc2C)CC1` gave SR-BI DiI-HDL act -6.1, GAA850 FXN act 0.7, AHR activator -2.1, SR-BI DiI inh 6.1 and JMJD2C inh -19.5.
O=C1[C@H]2[C@@H](C(=O)N1c1cccc3ccccc13)C1(C(=O)c3ccccc3C1=O)N1CCC[C@@H]21 was read as SR-BI DiI-HDL act 23.0, GAA850 FXN act 9.4*, AHR activator 5.4, SR-BI DiI inh -23.0, JMJD2C inh 8.3, GAA30 counter 37.4* and FXN GAA850 conf 15.9*.
O=C(Nc1ccc(Cl)cc1)C1CCCCN1S(=O)(=O)c1ccccc1 (stereo not given) was read as SR-BI DiI-HDL act 7.7, GAA850 FXN act 7.9*, AHR activator 11.3, SR-BI DiI inh -7.7, JMJD2C inh -10.6, GAA30 counter 24.1* and FXN GAA850 conf 8.3*.
`O=C(COC(=O)c1ccc(Sc2ccccc2)c([N+](=O)[O-])c1)NC1CCS(=O)(=O)C1` (stereo not given) gave SR-BI DiI-HDL act 6.2, GAA850 FXN act 0.1, AHR activator -0.4, SR-BI DiI inh -6.2 and JMJD2C inh -12.8.
CC1=NN(c2ccccc2)C(=O)/C1=C\C=C\c1ccccc1 was read as GAA850 FXN act 8.6*, AHR activator 5.2, JMJD2C inh 1.7, GAA30 counter 19.4 and FXN GAA850 conf 14.0*.
For Cc1ccc(Nc2nc(CSc3nnc(-c4ccccc4)n3C)cs2)cc1 the results were SR-BI DiI-HDL act -11.9, GAA850 FXN act 7.6*, AHR activator 26.0, SR-BI DiI inh 11.9, JMJD2C inh -0.6, GAA30 counter 120.2* and FXN GAA850 conf 41.1*.
CC(=O)Nc1cccc(C(=O)OCC(=O)NCc2ccc(F)cc2)c1 was read as SR-BI DiI-HDL act 5.4, GAA850 FXN act 0.9, AHR activator 0.1, SR-BI DiI inh -5.4 and JMJD2C inh 1.8.
Screening CCC(C)[C@H](NS(=O)(=O)c1ccc(C)cc1)C(=O)N1CCC(C(=O)N2CCC(C(N)=O)CC2)CC1 (stereo not given in full) returned SR-BI DiI-HDL act 6.7, GAA850 FXN act 18.6*, AHR activator -0.8, SR-BI DiI inh -6.7, GAA30 counter 21.5 and FXN GAA850 conf 5.6.
For COCCn1c(=S)[nH]c2cc(C(=O)N3CCCC(C)C3)ccc2c1=O (stereo not given) the results were SR-BI DiI-HDL act -7.6, GAA850 FXN act 0.1, AHR activator 3.9, SR-BI DiI inh 7.6 and JMJD2C inh -4.7.
`C[C@H]1CN([C@@H](C)CO)C(=O)CCCn2nncc2CO[C@H]1CN(C)S(=O)(=O)c1ccc(Oc2ccccc2)cc1` gave GAA850 FXN act 0.1.
For CN1CCN(NC(=O)c2ccc(COc3ccccc3Br)o2)CC1 the results were SR-BI DiI-HDL act 15.2, GAA850 FXN act 2.3, AHR activator -0.3, SR-BI DiI inh -15.2 and JMJD2C inh -9.7.
Screening CC[C@@]12C(=O)N(c3cccc(Cl)c3)C(=O)N1[C@H](c1ccc(Br)cc1)[C@@H]1C(=O)N(C(C)(C)C)C(=O)[C@@H]12 returned SR-BI DiI-HDL act 23.9, GAA850 FXN act 14.4*, AHR activator 2.2, SR-BI DiI inh -23.9, JMJD2C inh -6.7, GAA30 counter 34.9* and FXN GAA850 conf 17.2*.
`Cc1ccc(OCCOc2cccc(Br)c2)c([N+](=O)[O-])n1` gave SR-BI DiI-HDL act -33.5, GAA850 FXN act 7.6*, AHR activator 1.3, SR-BI DiI inh 33.5, JMJD2C inh 6.0, GAA30 counter 80.7* and FXN GAA850 conf 39.6*.
For COc1ccc(-c2[nH]n(-c3ccc([N+](=O)[O-])cc3)c(=O)c2C=NCCN2CCNCC2)cc1 the results were AHR activator 1.9 and JMJD2C inh 5.4.
Screening Cc1cccc(N=Nc2ccc(O)c3ncccc23)c1 returned SR-BI DiI-HDL act -15.5, GAA850 FXN act 12.4*, AHR activator 70.3*, SR-BI DiI inh 15.5, JMJD2C inh 32.1, GAA30 counter -101.7 and FXN GAA850 conf -32.0.
`CCN1CCN(C(=O)C2CCN(S(=O)(=O)c3ccc(SC)cc3)CC2)CC1` gave GAA850 FXN act 1.4, AHR activator -0.4 and JMJD2C inh -0.8.
`Cc1ccc(C)c(N(CC(=O)NC2CCCC2)C(=O)CCC(=O)Nc2cc(C)on2)c1` gave GAA850 FXN act 0.0, AHR activator 3.0 and JMJD2C inh -9.5.
CC(C)(C)n1nc(-c2ccc(F)cc2)c2c(N)ncnc21 was read as SR-BI DiI-HDL act -21.3, GAA850 FXN act 11.6*, AHR activator -1.2, SR-BI DiI inh 21.3, JMJD2C inh 6.0, GAA30 counter 53.7* and FXN GAA850 conf 11.7*.
COCCNc1nnc(SC(C)C(=O)Nc2ccc(-c3nc4ccc(C)cc4s3)cc2)s1 (stereo not given) was read as SR-BI DiI-HDL act -59.5, GAA850 FXN act 8.8*, AHR activator 6.1, SR-BI DiI inh 59.5, JMJD2C inh 0.4, GAA30 counter 74.5* and FXN GAA850 conf 28.7*.
Screening COc1cc(/C=N/NC(=S)NC2CC3CCC2C3)ccc1O (stereo not given) returned SR-BI DiI-HDL act -57.6, GAA850 FXN act 2.5, AHR activator 6.3, SR-BI DiI inh 57.6 and JMJD2C inh -10.2.
For O=C(COC(=O)/C=C/c1ccc2c(c1)OCO2)NCc1ccc(F)cc1 the results were GAA850 FXN act 0.0.

Assay outcomes from PubChem BioAssay.
